ChEMBL document CHEMBL3992553, “New nitrofurans amenable by isocyanide multicomponent chemistry are active against multidrug-resistant and poly-resistant Mycobacterium tuberculosis” (Bioorg Med Chem, 2017)
Values after ≈ are worked out from the molar mass of the structure shown.

tested on: Staphylococcus aureus; assay: Antibacterial activity against methicillin-resistant Staphylococcus aureus DSM 11822 after 18 hrs; assay type: functional; conditions: DSM 11822, 18 h
Method in brief: (§1)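 Broth microdilution MIC. Gram-negatives grown overnight at 37 °C in Müller-Hinton broth + 1% glucose, pH 7.2; Gram-positives in trypticase soy broth with yeast extract, pH 7.2. Inoculum 5×10^5 cfu/mL final. Serial dilutions from 100 µM down to 0.2 µM, DMSO ≤1%. 18 h at 37 °C, moist; OD600. MIC = lowest concentration completely suppressing growth.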

Row | Compound | MIC
1 | CC(C)(C)NC(=O)C1(C)CCC(=O)N1/N=C/c1ccc([N+](=O)[O-])o1 (centres undefined) | > 100 µM
2 | CC1(C(=O)NCc2ccccc2)COCC(=O)N1/N=C/c1ccc([N+](=O)[O-])o1 (centres undefined) | 100 µM (≈ 38.6 µg/mL)
3 | CC(C)(C)NC(=O)C1(C)COCC(=O)N1/N=C/c1ccc([N+](=O)[O-])o1 (centres undefined) | > 100 µM
4 | CC1(C(=O)NCc2ccc(Cl)cc2)CCC(=O)N1/N=C/c1ccc([N+](=O)[O-])o1 (centres undefined) | > 100 µM
5 | CC1(C(=O)NC2CCCCC2)COCC(=O)N1/N=C/c1ccc([N+](=O)[O-])o1 (centres undefined) | 100 µM (≈ 37.8 µg/mL)
6 | CC1(C(=O)NC2CCCCC2)CN(S(C)(=O)=O)CC(=O)N1/N=C/c1ccc([N+](=O)[O-])o1 (centres undefined) | > 100 µM
7 | CC1(C(=O)NCc2ccc(Cl)cc2)CCCC(=O)N1/N=C/c1ccc([N+](=O)[O-])o1 (centres undefined) | 100 µM (≈ 41.9 µg/mL)

tested on: Staphylococcus aureus; assay: Antibacterial activity against methicillin-resistant Staphylococcus aureus RKI 11-02670 after 18 hrs; assay type: functional; conditions: RKI 11-02670, 18 h; method in brief: as §1

Row | Compound | EC50 | MIC
8 | CC(C)(C)NC(=O)C1(C)CCC(=O)N1/N=C/c1ccc([N+](=O)[O-])o1 (centres undefined) | 91 µM | > 100 µM
9 | CC1(C(=O)NCc2ccccc2)COCC(=O)N1/N=C/c1ccc([N+](=O)[O-])o1 (centres undefined) | 77 µM | 100 µM
10 | CC(C)(C)NC(=O)C1(C)COCC(=O)N1/N=C/c1ccc([N+](=O)[O-])o1 (centres undefined) | 50 µM | > 100 µM
11 | CC1(C(=O)NCc2ccc(Cl)cc2)CCC(=O)N1/N=C/c1ccc([N+](=O)[O-])o1 (centres undefined) | > 100 µM | > 100 µM
12 | CC1(C(=O)NC2CCCCC2)COCC(=O)N1/N=C/c1ccc([N+](=O)[O-])o1 (centres undefined) | 75 µM | 100 µM
13 | CC1(C(=O)NC2CCCCC2)CN(S(C)(=O)=O)CC(=O)N1/N=C/c1ccc([N+](=O)[O-])o1 (centres undefined) | 35.7 µM | > 100 µM
14 | CC(=O)NC[C@H]1CN(c2ccc(N3CCOCC3)c(F)c2)C(=O)O1 [LINEZOLID] | 0.25 µg/mL | 0.62 µg/mL
15 | CC1(C(=O)NCc2ccc(Cl)cc2)CCCC(=O)N1/N=C/c1ccc([N+](=O)[O-])o1 (centres undefined) | 75 µM | 100 µM

tested on: Enterococcus faecium; assay: Antibacterial activity against Enterococcus faecium DSM 20477 after 18 hrs; assay type: functional; conditions: DSM 20477, 18 h; method in brief: as §1

Row | Compound | MIC | EC50
16 | CC(C)(C)NC(=O)C1(C)CCC(=O)N1/N=C/c1ccc([N+](=O)[O-])o1 (centres undefined) | > 100 µM | –
17 | CC1(C(=O)NCc2ccccc2)COCC(=O)N1/N=C/c1ccc([N+](=O)[O-])o1 (centres undefined) | > 100 µM | –
18 | CC(C)(C)NC(=O)C1(C)COCC(=O)N1/N=C/c1ccc([N+](=O)[O-])o1 (centres undefined) | > 100 µM | > 100 µM
19 | CC1(C(=O)NCc2ccc(Cl)cc2)CCC(=O)N1/N=C/c1ccc([N+](=O)[O-])o1 (centres undefined) | > 100 µM | –
20 | CC1(C(=O)NC2CCCCC2)COCC(=O)N1/N=C/c1ccc([N+](=O)[O-])o1 (centres undefined) | > 100 µM | –
21 | CC1(C(=O)NC2CCCCC2)CN(S(C)(=O)=O)CC(=O)N1/N=C/c1ccc([N+](=O)[O-])o1 (centres undefined) | > 100 µM | > 100 µM
22 | O=C(O)c1cn(C2CC2)c2cc(N3CCNCC3)c(F)cc2c1=O [CIPROFLOXACIN] | 8 µg/mL | 2.29 µg/mL
23 | CC1(C(=O)NCc2ccc(Cl)cc2)CCCC(=O)N1/N=C/c1ccc([N+](=O)[O-])o1 (centres undefined) | > 100 µM | –

tested on: Escherichia coli; assay: Antibacterial activity against Escherichia coli DSM 1116 after 18 hrs; assay type: functional; conditions: DSM 1116, 18 h; method in brief: as §1

Row | Compound | EC50 | MIC
24 | CC(C)(C)NC(=O)C1(C)COCC(=O)N1/N=C/c1ccc([N+](=O)[O-])o1 (centres undefined) | > 100 µM | > 100 µM
25 | CC1(C(=O)NC2CCCCC2)CN(S(C)(=O)=O)CC(=O)N1/N=C/c1ccc([N+](=O)[O-])o1 (centres undefined) | > 100 µM | > 100 µM
26 | O=C(O)c1cn(C2CC2)c2cc(N3CCNCC3)c(F)cc2c1=O [CIPROFLOXACIN] | 0.01 µg/mL | –

tested on: Pseudomonas aeruginosa; assay: Antibacterial activity against Pseudomonas aeruginosa PA7 DSM 24068 after 18 hrs; assay type: functional; conditions: PA7 DSM 24068, 18 h; method in brief: as §1

Row | Compound | EC50 | MIC
27 | CC(C)(C)NC(=O)C1(C)COCC(=O)N1/N=C/c1ccc([N+](=O)[O-])o1 (centres undefined) | > 100 µM | > 100 µM
28 | CC1(C(=O)NC2CCCCC2)CN(S(C)(=O)=O)CC(=O)N1/N=C/c1ccc([N+](=O)[O-])o1 (centres undefined) | > 100 µM | > 100 µM
29 | NCC[C@H](O)C(=O)N[C@@H]1C[C@H](N)[C@@H](O[C@H]2O[C@H](CN)[C@@H](O)[C@H](O)[C@H]2O)[C@H](O)[C@H]1O[C@H]1O[C@H](CO)[C@@H](O)[C@H](N)[C@H]1O [AMIKACIN] | 3.8 µg/mL | 4.5 µg/mL

tested on: Acinetobacter baumannii; assay: Antibacterial activity against Acinetobacter baumannii DSM 30007 after 18 hrs; assay type: functional; conditions: DSM 30007, 18 h; method in brief: as §1

Row | Compound | EC50 | MIC
30 | CC(C)(C)NC(=O)C1(C)COCC(=O)N1/N=C/c1ccc([N+](=O)[O-])o1 (centres undefined) | > 100 µM | > 100 µM
31 | CC1(C(=O)NC2CCCCC2)CN(S(C)(=O)=O)CC(=O)N1/N=C/c1ccc([N+](=O)[O-])o1 (centres undefined) | > 100 µM | > 100 µM
32 | O=C(O)c1cn(C2CC2)c2cc(N3CCNCC3)c(F)cc2c1=O [CIPROFLOXACIN] | 0.2 µg/mL | 0.2 µg/mL

tested on: Escherichia coli; assay: Growth inhibition of Escherichia coli DSM 1116 at 100 uM after 18 hrs relative to control; assay type: functional; conditions: DSM 1116, 18 h, read-out: GI
Method in brief: (§2)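 Gram-negative culture grown overnight at 37 °C in Müller-Hinton broth + 1% glucose, pH 7.2, then tested at 5×10^5 cfu/mL final. Compound at 100 µM from DMSO stock, DMSO ≤1%. Incubated 18 h at 37 °C under moist conditions. OD600 read; value reported as % growth inhibition.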

Row | Compound | inhibition of growth at 100 µM
33 | CC(C)(C)NC(=O)C1(C)CCC(=O)N1/N=C/c1ccc([N+](=O)[O-])o1 (centres undefined) | 86%
34 | CC1(C(=O)NCc2ccccc2)COCC(=O)N1/N=C/c1ccc([N+](=O)[O-])o1 (centres undefined) | 83%
35 | CC1(C(=O)NCc2ccc(Cl)cc2)CCC(=O)N1/N=C/c1ccc([N+](=O)[O-])o1 (centres undefined) | 82%
36 | CC1(C(=O)NC2CCCCC2)COCC(=O)N1/N=C/c1ccc([N+](=O)[O-])o1 (centres undefined) | 84%
37 | CC1(C(=O)NCc2ccc(Cl)cc2)CCCC(=O)N1/N=C/c1ccc([N+](=O)[O-])o1 (centres undefined) | 84%

tested on: Pseudomonas aeruginosa; assay: Growth inhibition of Pseudomonas aeruginosa PA7 DSM 24068 at 100 uM after 18 hrs relative to control; assay type: functional; conditions: PA7 DSM 24068, 18 h, read-out: GI; method in brief: as §2

Row | Compound | inhibition of growth at 100 µM
38 | CC(C)(C)NC(=O)C1(C)CCC(=O)N1/N=C/c1ccc([N+](=O)[O-])o1 (centres undefined) | 92%
39 | CC1(C(=O)NCc2ccccc2)COCC(=O)N1/N=C/c1ccc([N+](=O)[O-])o1 (centres undefined) | 86%
40 | CC1(C(=O)NCc2ccc(Cl)cc2)CCC(=O)N1/N=C/c1ccc([N+](=O)[O-])o1 (centres undefined) | 89%
41 | CC1(C(=O)NC2CCCCC2)COCC(=O)N1/N=C/c1ccc([N+](=O)[O-])o1 (centres undefined) | 90%
42 | CC1(C(=O)NCc2ccc(Cl)cc2)CCCC(=O)N1/N=C/c1ccc([N+](=O)[O-])o1 (centres undefined) | 98%

tested on: Klebsiella pneumoniae; assay: Antibacterial activity against Klebsiella pneumoniae DSM 11678 after 18 hrs; assay type: functional; conditions: DSM 11678, 18 h; method in brief: as §1

Row | Compound | EC50 | MIC
43 | CC(C)(C)NC(=O)C1(C)COCC(=O)N1/N=C/c1ccc([N+](=O)[O-])o1 (centres undefined) | > 100 µM | > 100 µM
44 | CC1(C(=O)NC2CCCCC2)CN(S(C)(=O)=O)CC(=O)N1/N=C/c1ccc([N+](=O)[O-])o1 (centres undefined) | > 100 µM | > 100 µM
45 | O=C(O)c1cn(C2CC2)c2cc(N3CCNCC3)c(F)cc2c1=O [CIPROFLOXACIN] | 0.05 µg/mL | 0.07 µg/mL

tested on: Mycobacterium tuberculosis; assay: Antimycobacterial activity against Mycobacterium tuberculosis H37Rv after 7 days by REMA; assay type: functional; conditions: 168 h
Method in brief: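 REMA. 3-week H37Rv culture (2nd generation on Löwenstein–Jensen) vortexed with glass beads, set to 1.0 McFarland in 7H9, diluted 20-fold in 7H9 + OADC. 2-fold dilutions, final 1.6–400 µg/mL, 200 µL wells. 7 days at 35 °C, then resazurin 18 h. Fluorescence ex 520/em 590. MIC where signal plateaued or matched the 1% population control (t test).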

Row | Compound | MIC
46 | CC(C)(C)NC(=O)C1(C)CCC(=O)N1/N=C/c1ccc([N+](=O)[O-])o1 (centres undefined) | > 100 µM
47 | CC1(C(=O)NCc2ccccc2)COCC(=O)N1/N=C/c1ccc([N+](=O)[O-])o1 (centres undefined) | 65 µM (≈ 25.1 µg/mL)
48 | CC(C)(C)NC(=O)C1(C)COCC(=O)N1/N=C/c1ccc([N+](=O)[O-])o1 (centres undefined) | > 100 µM
49 | CC1(C(=O)NCc2ccc(Cl)cc2)CCC(=O)N1/N=C/c1ccc([N+](=O)[O-])o1 (centres undefined) | > 100 µM
50 | CC1(C(=O)NC2CCCCC2)COCC(=O)N1/N=C/c1ccc([N+](=O)[O-])o1 (centres undefined) | 66 µM (≈ 25 µg/mL)
51 | CC1(C(=O)NC2CCCCC2)CN(S(C)(=O)=O)CC(=O)N1/N=C/c1ccc([N+](=O)[O-])o1 (centres undefined) | 55 µM (≈ 25.1 µg/mL)
52 | CC1(C(=O)NCc2ccc(Cl)cc2)CCCC(=O)N1/N=C/c1ccc([N+](=O)[O-])o1 (centres undefined) | > 100 µM
